For 20 compounds, IC50 results are on record in ChEMBL document CHEMBL3045864, “Fungistatic activity of bicyclo[4.3.0]-γ-lactones” (J Agric Food Chem, 2011).

One may read the IC50 as the concentration that gives 50% inhibition.

Converted amounts (≈) assume the structure as drawn. Where only a bound is given, the exact number is not on record here.

Common to all, as to format: functional, organism-based
Assay [1] deals with Fusarium culmorum. Put plainly: Fungistatic activity against Fusarium culmorum AM 282 assessed as effect on diameter of fungal growth zone. The method, boiled down:
(§1)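 Agar dilution growth-zone assay. Lactones in DMSO were mixed into sterilized potato dextrose agar (0.01 mL DMSO per 1 mL agar) at final concentrations of 50–300 μg/mL. A fungal mycelium plug was placed on the agar and grown at 27 °C and 60–80% relative humidity. Growth-zone diameters were measured once DMSO-only control colonies reached 5.5–6.0 cm. Inhibition = (1 − Da/Db) × 100%. IC50 was taken from four concentrations, each run in triplicate. DDAC served as reference.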

The subject of assay [2] is Fusarium oxysporum. The assay can be described thus: Fungistatic activity against Fusarium oxysporum AM 13 assessed as effect on diameter of fungal growth zone. The essentials: as §1
Assay [3] concerns Fusarium tricinctum. The assay can be described thus: Fungistatic activity against Fusarium tricinctum AM 16 assessed as effect on diameter of fungal growth zone. The essentials:
as §1

Assay [4] concerns Aspergillus ochraceus. Put plainly: Fungistatic activity against Aspergillus ochraceus AM 456 assessed as effect on diameter of fungal growth zone. The essentials:
as §1

In assay [5] the test system is Penicillium citrinum. Put plainly: Fungistatic activity against Penicillium citrinum AM 354 assessed as effect on diameter of fungal growth zone. The essentials:
as §1

[6] abbreviates: Fusarium culmorum, AM 282, read-out: IC50.
[7] abbreviates: Fusarium oxysporum, AM 13, read-out: IC50.

As for `O=C1OC[C@@H]2C[C@@H](Br)[C@H](Br)C[C@H]12`, the values for the 50% inhibitory concentration (IC50) in assay [1] (setting [6]) and in assay [2] (setting [7]) were 90.5 µg/mL (≈ 304 µM) and 47.5 µg/mL (≈ 159 µM), respectively.

As for `O=C1OC[C@H]2C[C@H]3O[C@H]3C[C@@H]12` (racemic), the concentration for half-maximal inhibition (IC50) was 90.4 µg/mL (≈ 586 µM) in assay [1] (setting [6]); 156 µg/mL (≈ 1020 µM) in assay [3]; 141 µg/mL (≈ 915 µM) in assay [4]; 72.2 µg/mL (≈ 468 µM) in assay [2] (setting [7]); 312 µg/mL (≈ 2030 µM) in assay [5].

For the compound `O=C1OC[C@H]2CCCC[C@@H]12` (racemic), the IC50 in assay [1] (setting [6]) is 147 µg/mL (≈ 1050 µM); in assay [3], 222 µg/mL (≈ 1580 µM); in assay [4], 187 µg/mL (≈ 1330 µM); in assay [2] (setting [7]), 314 µg/mL (≈ 2240 µM); in assay [5] it was more than 350 µg/mL.

`O=C1OC(=O)C2CCCCC12` (racemic): the IC50 was 292 µg/mL (≈ 1890 µM) in assay [1] (setting [6]); 303 µg/mL (≈ 1960 µM) in assay [3]; 342 µg/mL (≈ 2220 µM) in assay [4]; 240 µg/mL (≈ 1560 µM) in assay [2] (setting [7]); more than 350 µg/mL in assay [5].

With `CCCCCCCCCC[N+](C)(C)CCCCCCCCCC.[Cl-]` [DIDECYLDIMETHYLAMMONIUM CHLORIDE], the IC50 in assay [1] (setting [6]) amounted to 24.5 µg/mL; in assay [3] it was 27.9 µg/mL; in assay [4], 51.3 µg/mL; in assay [2] (setting [7]), 24.2 µg/mL; in assay [5] it was 41.6 µg/mL.

Consider `O=C1OC[C@@H]2C[C@@H](Br)[C@H](O)C[C@H]12` (racemic), for which the IC50 was determined as 172 µg/mL (≈ 733 µM) in assay [1] (setting [6]); 211 µg/mL (≈ 898 µM) in assay [3]; 141 µg/mL (≈ 599 µM) in assay [4]; 141 µg/mL (≈ 600 µM) in assay [2] (setting [7]); 292 µg/mL (≈ 1240 µM) in assay [5].

On to `O=C1OC[C@H]2CC=CC[C@@H]12` (racemic), for which the IC50 is 184 µg/mL (≈ 1330 µM) in assay [1] (setting [6]); 221 µg/mL (≈ 1600 µM) in assay [3]; 171 µg/mL (≈ 1240 µM) in assay [4]; 282 µg/mL (≈ 2040 µM) in assay [2] (setting [7]); more than 350 µg/mL in assay [5].

Take `O=C1OC(=O)[C@@H]2CC=CC[C@H]12`: the IC50 in assay [1] (setting [6]) was 310 µg/mL (≈ 2040 µM); in assay [3], 289 µg/mL (≈ 1900 µM); in assay [4], 287 µg/mL (≈ 1880 µM); in assay [2] (setting [7]), 220 µg/mL (≈ 1450 µM); in assay [5] it was more than 350 µg/mL.

Turning to `O=C1OC[C@@H]2CCCC[C@H]12`, the IC50 came out at 169 µg/mL (≈ 1210 µM) in assay [1] (setting [6]) and 261 µg/mL (≈ 1860 µM) in assay [2] (setting [7]).

In the case of `CC1(C)OC(=O)[C@H]2C[C@H]3O[C@H]3C[C@H]21` (racemic), the IC50 in assay [1] (setting [6]) is 142 µg/mL (≈ 777 µM); in assay [3] it was 180 µg/mL (≈ 991 µM); in assay [4] it was 142 µg/mL (≈ 780 µM); in assay [2] (setting [7]), 95.3 µg/mL (≈ 523 µM); in assay [5] it was more than 350 µg/mL.

As to `O=C1OC[C@H]2CCC[C@H](Br)[C@@H]12` (racemic), the IC50 in assay [1] (setting [6]) turned out to be 133 µg/mL (≈ 608 µM); in assay [3], 173 µg/mL (≈ 791 µM); in assay [4], 244 µg/mL (≈ 1120 µM); in assay [2] (setting [7]) it was 184 µg/mL (≈ 840 µM); in assay [5], 282 µg/mL (≈ 1290 µM).

Regarding `O=C1OCC2CCC(O)CC12` (racemic), the half-inhibitory concentration (IC50) in assay [1] (setting [6]) was 121 µg/mL (≈ 773 µM); in assay [3], 161 µg/mL (≈ 1030 µM); in assay [4] it was 212 µg/mL (≈ 1360 µM); in assay [2] (setting [7]), 127 µg/mL (≈ 811 µM); in assay [5], more than 350 µg/mL.

As for `CC1(C)OC(=O)[C@H]2CC=CC[C@H]21` (racemic), the half-inhibitory concentration (IC50) in assay [1] (setting [6]) was 183 µg/mL (≈ 1100 µM); in assay [3], 205 µg/mL (≈ 1230 µM); in assay [4], 159 µg/mL (≈ 958 µM); in assay [2] (setting [7]), 188 µg/mL (≈ 1130 µM); in assay [5], 274 µg/mL (≈ 1650 µM).

Regarding `O=C1OC[C@@H]2C[C@@H]3O[C@@H]3C[C@H]12`, the IC50 was 59.7 µg/mL (≈ 387 µM) in assay [1] (setting [6]) and 51.9 µg/mL (≈ 337 µM) in assay [2] (setting [7]).

For `O=C1OC[C@H]2C[C@@H](Br)[C@H](Br)C[C@@H]12` (racemic), the IC50 in assay [1] (setting [6]) was 81.5 µg/mL (≈ 274 µM); in assay [3], 110 µg/mL (≈ 371 µM); in assay [4], 219 µg/mL (≈ 735 µM); in assay [2] (setting [7]) it was 30.1 µg/mL (≈ 101 µM); in assay [5], 306 µg/mL (≈ 1030 µM).

Consider `O=C1OC[C@@H]2CC=CC[C@H]12`, for which the IC50 stood at 171 µg/mL (≈ 1240 µM) in assay [1] (setting [6]) and 222 µg/mL (≈ 1610 µM) in assay [2] (setting [7]).

With `CC1(C)OC(=O)[C@H]2C[C@@H](O)[C@H](Br)C[C@H]21` (racemic), the IC50 amounted to 166 µg/mL (≈ 632 µM) in assay [1] (setting [6]); 162 µg/mL (≈ 617 µM) in assay [3]; 220 µg/mL (≈ 838 µM) in assay [4]; 170 µg/mL (≈ 648 µM) in assay [2] (setting [7]); 212 µg/mL (≈ 806 µM) in assay [5].

Take `CC1(C)OC(=O)[C@H]2C[C@@H](Br)[C@H](Br)C[C@H]21` (racemic): the 50% inhibitory concentration (IC50) in assay [1] (setting [6]) was found to be 155 µg/mL (≈ 474 µM); in assay [3], 191 µg/mL (≈ 586 µM); in assay [4], 121 µg/mL (≈ 371 µM); in assay [2] (setting [7]), 80.2 µg/mL (≈ 246 µM); in assay [5] it was 255 µg/mL (≈ 782 µM).

In the case of `CC1(C)OC(=O)[C@@H]2CCCC[C@@H]21`, the figures for the half-inhibitory concentration (IC50) in assay [1] (setting [6]) and in assay [2] (setting [7]) were 121 µg/mL (≈ 717 µM) and 162 µg/mL (≈ 965 µM), respectively.

With `CC1(C)OC(=O)[C@@H]2CCCC[C@@H]21` (racemic), the IC50 in assay [1] was 134.5 µg/mL (≈ 799 µM); in assay [3], 213 µg/mL (≈ 1260 µM); in assay [4], 160 µg/mL (≈ 949 µM); in assay [2], 179.1 µg/mL (≈ 1060 µM); in assay [5], 292 µg/mL (≈ 1730 µM).
